According to article PMC9934531 (bioRxiv, 2023):
Read-outs that look alike come from different tables or passages of the source.

Legend:
[1] = tested on: slow skeletal muscle (soleus) fibers; test: Calcium sensitivity of force generation in slow skeletal muscle; type: cell-based, rat; details: 20 μM compound
Outline: (§1)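 Four male Sprague Dawley rats (7–9 months); cardiac trabeculae (n=10) and soleus fibers (n=10), soleus fibers typed slow by SDS-PAGE. Force measured in activating solutions of graded pCa, first without then with 20 μM test compound. pCa50 taken from force–pCa curve fits, and the with/without difference was analysed per preparation by paired Student's t-test. Maximal force was the mean of pCa 4.0 activations (every third; n=6), without then with compound.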

[2] = target: hydrophobic patch of cNTnC in the presence of cTnIsp; details: cited from earlier work
cardiac trabeculae = test: Calcium sensitivity of force generation in isolated cardiac trabeculae; type: cell-based, rat; details: 20 μM compound
Outline: as §1

O=C(CSc1nc(-c2ccccc2)c(-c2ccccc2)[nH]1)Nc1nccs1 [Compound 7930079, 2-[(4,5-diphenyl-1H-imidazol-2-yl)thio]-N-1,3-thiazol-2-ylacetamide]
effect on average maximal force generation ([1]; pCa 4.0, slow fibers, P=0.39): no effect | shift of force/pCa curve to higher sensitivity (ΔpCa50) ([1]; rat slow fibers, n=10, P<.01): 0.20 ± 0.03 pCa unit | Kd ([2]; read-out: apparent experimental binding affinity): 1.45 ± 0.09 µM | decrease in average maximal force (cardiac trabeculae; pCa 4.0, cardiac trabeculae, P=0.001): 8% | shift of force/pCa curve to higher sensitivity (ΔpCa50) (cardiac trabeculae; rat cardiac trabeculae, n=10, P<.01): 0.05 ± 0.04 pCa unit

CN1CCN(CCCN2c3ccccc3Sc3ccc(C(F)(F)F)cc32)CC1 [TFP, trifluoperazine]
Kd [2]: 110 ± 20 µM

CC(C)COCC(CN(Cc1ccccc1)c1ccccc1)N1CCCC1 (centres unmarked) [bepridil]
Kd [2]: 380 ± 60 µM

C[C@@H]1CC(=O)NN=C1c1ccc(NN=C(C#N)C#N)cc1 [levosimendan]
Kd [2]: ~700 µM
